NR2E3 ag-1: agonists of human NR2E3 nuclear receptor; hit rate 0.35% among 360,000; CHO-S Gal4-NCOR/VP16-NR2E3 two-hybrid, luciferase; AID 602229; inhibition of corepressor binding, % at 3.98 µM;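 active = inhibition above the mean of all tested compounds plus 3 SD, cut at about 70% in these data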;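 also: higher means lower luciferase signal from less NR2E3 corepressor binding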
Target sequence (Q9Y5X4 whole entry, looked up, the tested form may be a part): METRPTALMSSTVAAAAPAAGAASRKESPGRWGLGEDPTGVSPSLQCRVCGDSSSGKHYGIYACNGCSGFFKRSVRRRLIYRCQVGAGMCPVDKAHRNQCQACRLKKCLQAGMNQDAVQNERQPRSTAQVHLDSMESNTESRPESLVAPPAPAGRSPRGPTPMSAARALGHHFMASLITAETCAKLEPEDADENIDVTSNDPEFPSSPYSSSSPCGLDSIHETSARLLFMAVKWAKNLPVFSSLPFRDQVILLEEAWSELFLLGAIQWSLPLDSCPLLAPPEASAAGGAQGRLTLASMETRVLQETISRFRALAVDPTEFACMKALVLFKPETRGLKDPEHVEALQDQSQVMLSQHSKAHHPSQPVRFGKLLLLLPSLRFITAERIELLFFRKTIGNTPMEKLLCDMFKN
NR1D1 modulator: modulates human Rev-erb alpha binding to DNA | P20393 | Rev-erbα–FITC-DNA binding, fluorescence polarization, 90 min | activity, % at 10 µM | hit rate 0.79% among 370,000;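 active = activity above about 14%, limit read from the data; passing the limit was not always enough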
PG9 binder: PG9 antibody binding by small molecule. TR-FRET gp120-PG9 antibody binding. inhibition, % at 6.7 µM. hit rate 0.43% among 360,000; in the data active = inhibition above about 8.5%
NR2E3 ag-2: activates human photoreceptor nuclear receptor NR2E3 | Q9Y5X4 | GST-NR2E3/biotin-RetCOR TR-FRET, 1536-well | inhibition of corepressor binding, % at 4.78 µM | hit rate 0.12% among 320,000 | AID 2300;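 active = percent inhibition above the cutoff of mean plus 3 SD of all tested compounds, set per screening campaign, cut at about 20% in these data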
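Material: NR2E3–RetCOR corepressor complex / Incubation: Compound–protein incubation for 5 h at 4 °C / Dosing: compound at 4.8 µM, single dose / Detection: time-resolved FRET / Benchmarks: high control biotin, low control 0.6% DMSO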
GalR3 antag: human GalR3 antagonism | inhibition, % at 3 µM | hit rate 0.44% among 360,000 | AID 651719 | O60755 | HEK293 GalR3-CNG cAMP membrane potential fluorescence; galR3 body fused to GalR1 C-terminus;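 active = inhibition above the screen-wide average plus 3 SD, cut at about 13% in these data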;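 also: forskolin and galanin both at EC90 stimulate the cells; cAMP rise reported by CNG channel membrane potential dye signal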
PG9 bind confirm: confirmation of small molecules binding HIV-1 gp120 antibody PG9; shares compounds with PG9 binder; TR-FRET PG9 antibody binding, biochemical; inhibition, % at 6.7 µM; hit rate 90% among 1,500; in the data active = inhibition above about 9%
PGV04 Ab binding: binds control antibody PGV04 in PG9 binder counter-screen | shares compounds with PG9 binder | inhibition, % at 6.7 µM | hit rate 95% among 1,500 | TR-FRET PGV04 antibody-gp120 binding, biochemical; in the data active = inhibition above about 9.5%
PG9 bind DR: small molecules binding HIV-1 gp120 antibody PG9; TR-FRET PG9 antibody-gp120 binding inhibition; 95 tested, under 10 active; IC50, µM; shares compounds with PG9 binder; in the data active = IC50 below about 10 µM
PGV04 binding DR: counter-screen for PG9 binders: binding to control antibody PGV04. shares compounds with PG9 binder. TR-FRET binding to control antibody PGV04. IC50, µM. hit rate 20% among 95. AID 651937
PG126 binding DR: PG126 binding, dose response counter-screen. shares compounds with PG9 binder. TR-FRET binding to antibody PG126, counterscreen. IC50, µM. hit rate 20% among 95
Numbers stand for hits; – = inactive; · = not tested or not shown. The list is not random: actives were taken first. Their share in the collection is about 1.8%. Rule as the data show it, unless noted: active = IC50 below about 9 µM; inactive = the rest.

SMILES	NR2E3 ag-1	NR1D1 modulator	PG9 binder	NR2E3 ag-2	GalR3 antag	PG9 bind confirm	PGV04 Ab binding	others
Cc1ccccc1C(=O)Nc1nnc(S(=O)(=O)N2CCCCC2)s1	–	–	23.6	–	·	32.0	40.3
COc1ccc(C2/C(=C(/O)c3ccccc3)C(=O)C(=O)N2c2ccccn2)cc1 (centres undefined)	–	–	–	–	–	·	·
CNC(=O)c1ccc(NC(=O)C2CCN(c3ncnc4sc(C)c(C)c34)CC2)cc1	–	–	17.6	–	–	13.6	17.5
Clc1ccc([C@H]2OC[C@@]3(CNCc4ccccn4)CS[C@H](c4ccc(Cl)cc4)N23)cc1	·	–	·	·	·	·	·
COc1ccc2[nH]c3c(c2c1)CCN[C@]31C(=O)N(c2ccccc2)c2ccccc21	·	–	·	·	·	·	·
CCOc1cc2c(cc1/C=C(/C#N)c1ccc(C(=O)O)cc1)OCO2	–	–	–	–	–	·	·
C#CCNC(=O)C[C@@H]1C(=O)N(Cc2ccc(OC)cc2)C2=CCN(C(=O)OC(C)(C)C)C[C@]21C(=O)OCC	·	–	·	·	·	·	·
O=C(c1ccc(NS(=O)(=O)c2ccccc2)cc1)N1CCN(Cc2ccc3c(c2)OCO3)CC1	–	–	10.9	–	–	–	–
COc1ccc(-c2noc(C3CCCN(C(=O)Nc4ccc(Cl)cc4)C3)n2)cc1 (centres undefined)	·	–	·	·	·	·	·
O=C(OC12CCCN(C1)/C(=C/c1ccccc1)C2)c1cccc(F)c1 (centres undefined)	·	–	·	·	·	·	·
Cc1cccc(NC(=O)CSc2nc3nc4c(cc3c(=O)n2-c2ccccc2)CCCC4)c1	–	–	29	–	–	25	39
Nc1ccn(C2CCCO2)c(=O)n1 (centres undefined)	–	–	–	·	–	·	·
CN(C)c1ccc(-c2nnc(-c3ccc(S(=O)(=O)C(F)F)cc3)o2)cc1	–	–	10.8	–	–	17.1	19.6
COc1ccc(C2CC(c3ccc4ccccc4c3)=NN2C(=O)CNC2CCCCC2)cc1 (centres undefined)	–	–	–	–	–	·	·
CC(C)CCCCCCCCc1cccc(O)c1C(=O)O	·	–	–	·	–	·	·
Cc1ccc(NC(=O)COC(=O)c2cc(Cl)ccc2Cl)c(Br)c1	–	–	22	–	–	31	40
CN(c1ccc(OCC(=O)OCC(=O)Nc2ccc(F)cc2)cc1)S(=O)(=O)c1ccc(Cl)cc1	–	–	–	–	–	·	·
Cc1nc2c(sc3nc(N4CCOCC4)c4c(c32)CC(C)(C)OC4)c(-c2ccccc2)c1C(=O)O	–	–	15.6	–	–	25.6	32.0
CC1(C)Cc2c(C#N)c(SCC(=O)c3ccccc3)nc(N3CCOCC3)c2CO1	–	–	41.5	–	–	9.3	86.0
COCCN1CCC(CO)C1 (centres undefined)	–	–	10	·	–	–	11
O=C(NC1CCCC1)C1(C(=O)C2CC2)CC(c2ccccn2)=NO1 (centres undefined)	·	–	·	·	·	·	·
COC(=O)c1cc(-c2cccc(OC)c2)c2c(=O)[nH]c(=O)n(C)c2n1	–	–	8.8	–	–	18	24
COC(=O)[C@]12C[C@H](CC(=O)NCc3ccc(C)o3)C(=O)N(Cc3ccc4c(c3)OCO4)C1=C[C@H](C(C)C)O[C@@H]2C1CC1	·	–	·	·	·	·	·
CC(C)=CCC/C(C)=C/CNCC(=O)N1c2ccccc2[C@]2(C)C[C@@H]3C(=O)N(C/C=C(\C)CCC=C(C)C)CC(=O)N3[C@H]12	·	–	·	·	·	·	·
O=C1CC2c3cc(-c4cc5ccccc5o4)ccc3CCN2C(=O)CN1Cc1ccccc1 (centres undefined)	·	–	–	·	–	·	·
SMILES	NR2E3 ag-1	NR1D1 modulator	PG9 binder	NR2E3 ag-2	GalR3 antag	PG9 bind confirm	PGV04 Ab binding	others
O=c1[nH]c2ccc([N+](=O)[O-])cc2[nH]1	–	–	–	·	–	·	·
O=C(O)CCCC(=O)Nc1ccc(Oc2ncnc3cc(Cl)ccc23)nc1	–	–	–	–	–	·	·
Cc1ccc(S(=O)(=O)c2c(N)n(CCN3CCOCC3)c3nc4ccccc4nc23)cc1C	–	–	26	–	–	17	29
CC(Oc1ccccc1)c1ccnc2nc(N3CCOCC3)nn12 (centres undefined)	–	–	–	–	–	·	·
CCc1cccc(CC)c1NC(=O)Cn1c(-c2ccccc2Cl)nc2ccccc21	–	–	17	–	–	19	25
COC(=O)C1CN(Cc2ccc(OC)cc2)CCS(=O)(=O)N1Cc1ccccc1 (centres undefined)	·	–	·	·	·	·	·
CCOc1ccc(/C(O)=C2/C(=O)C(=O)N(c3ccccn3)C2c2ccc(C)cc2)c(C)c1 (centres undefined)	–	–	20	–	–	20	28
Cn1c(C(=O)OCC(=O)NCc2cccs2)cc2sccc21	–	–	9.6	–	–	17	27
COc1ccc(C(=O)Nc2cc(-c3ccc(C)cc3)no2)cc1	–	–	14	·	–	15	18
CN1CCCC1CCSc1ncccc1-c1nc2ccccc2[nH]1 (centres undefined)	·	–	·	·	·	·	·
O=C(NCCC1CCCCN1S(=O)(=O)c1ccc(F)cc1)C(=O)Nc1ccccc1F (centres undefined)	–	–	10	–	–	–	–
CCCSc1ccc2nc(NC(=O)OC)[nH]c2c1	–	–	12	–	–	25	36
Cc1sc2ncnc(N3CCC(C(=O)Nc4ccc(Br)cc4Br)CC3)c2c1C	–	–	23.0	–	–	43.7	69.7
CCCCC(=O)Nc1ccc(C(=O)Nc2ccc(S(=O)(=O)N3CCCC3)cc2)cc1	–	–	18	–	–	19	38
Cc1ccc(C(=O)CSc2nc(C)cc(SCc3nnc(-c4ccccc4)o3)n2)cc1	–	–	9.4	–	–	15	22
Cc1cc(=O)nc2c3ccccc3n(C(C)C(=O)NCCC(C)C)n12 (centres undefined)	–	–	–	–	–	·	·
CC(C)N(C[C@@H]1CSCCS(=O)(=O)N1)C1CCCCC1	·	–	–	·	–	·	·
CN1C(=O)c2cc(NC(=O)Nc3ccccc3)ccc2OC[C@H]2O[C@@H](CC(=O)N[C@H]3CCN(Cc4ccccc4)C3)CC[C@@H]21	·	–	·	·	·	·	·

Screens deposited in PubChem BioAssay by several laboratories.
